Test results reported in ChEMBL document CHEMBL4000184, “Synthesis of Novel c(AmpRGD)-Sunitinib Dual Conjugates as Molecular Tools Targeting the αvβ3 Integrin/VEGFR2 Couple and Impairing Tumor-Associated Angiogenesis” (J Med Chem, 2017).
Active and inactive are the calls of the source. No cut-off for these calls is given here.

Tests used:
Integrin alpha-V/beta-3 [1] = target: T1, Integrin alpha-V/beta-3 (Homo sapiens, UniProt P05106+P06756); test: Displacement of biotinylated vitronectin from human integrin alphaVbeta3 measured after 3 hrs by solid-phase receptor binding assay; type: protein-complex assay
Summary of the method: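 Recombinant human αvβ3 or α5β1 coated at 0.5 μg/mL overnight at 4 °C in Tris-HCl pH 7.4 buffer with Mn2+, Ca2+, Mg2+, then blocked with 1% BSA. Triplicate wells, nonlinear regression, run in duplicate.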
Target sequence in this assay (P05106 27-788 limits assumed): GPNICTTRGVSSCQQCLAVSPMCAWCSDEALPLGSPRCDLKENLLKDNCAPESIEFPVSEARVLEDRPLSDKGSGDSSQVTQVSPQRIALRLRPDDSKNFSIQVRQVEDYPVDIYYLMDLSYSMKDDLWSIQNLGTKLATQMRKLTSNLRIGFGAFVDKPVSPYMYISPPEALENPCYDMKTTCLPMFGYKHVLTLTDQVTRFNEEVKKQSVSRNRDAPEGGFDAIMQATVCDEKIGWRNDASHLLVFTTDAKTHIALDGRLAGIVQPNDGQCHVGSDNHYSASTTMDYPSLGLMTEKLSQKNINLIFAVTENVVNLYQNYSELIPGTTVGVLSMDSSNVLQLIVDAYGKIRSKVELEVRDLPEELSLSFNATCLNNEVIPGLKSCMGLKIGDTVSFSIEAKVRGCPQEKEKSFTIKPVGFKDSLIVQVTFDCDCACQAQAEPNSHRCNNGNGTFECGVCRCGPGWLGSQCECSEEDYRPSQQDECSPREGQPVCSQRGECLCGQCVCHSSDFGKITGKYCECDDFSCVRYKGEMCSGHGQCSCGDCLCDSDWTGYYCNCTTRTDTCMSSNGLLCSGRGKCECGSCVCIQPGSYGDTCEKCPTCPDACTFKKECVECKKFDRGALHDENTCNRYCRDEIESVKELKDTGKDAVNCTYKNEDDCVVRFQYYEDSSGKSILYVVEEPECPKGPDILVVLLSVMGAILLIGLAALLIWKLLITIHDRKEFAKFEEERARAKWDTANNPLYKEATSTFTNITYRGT
Target sequence in this assay (P06756 31-889 limits assumed): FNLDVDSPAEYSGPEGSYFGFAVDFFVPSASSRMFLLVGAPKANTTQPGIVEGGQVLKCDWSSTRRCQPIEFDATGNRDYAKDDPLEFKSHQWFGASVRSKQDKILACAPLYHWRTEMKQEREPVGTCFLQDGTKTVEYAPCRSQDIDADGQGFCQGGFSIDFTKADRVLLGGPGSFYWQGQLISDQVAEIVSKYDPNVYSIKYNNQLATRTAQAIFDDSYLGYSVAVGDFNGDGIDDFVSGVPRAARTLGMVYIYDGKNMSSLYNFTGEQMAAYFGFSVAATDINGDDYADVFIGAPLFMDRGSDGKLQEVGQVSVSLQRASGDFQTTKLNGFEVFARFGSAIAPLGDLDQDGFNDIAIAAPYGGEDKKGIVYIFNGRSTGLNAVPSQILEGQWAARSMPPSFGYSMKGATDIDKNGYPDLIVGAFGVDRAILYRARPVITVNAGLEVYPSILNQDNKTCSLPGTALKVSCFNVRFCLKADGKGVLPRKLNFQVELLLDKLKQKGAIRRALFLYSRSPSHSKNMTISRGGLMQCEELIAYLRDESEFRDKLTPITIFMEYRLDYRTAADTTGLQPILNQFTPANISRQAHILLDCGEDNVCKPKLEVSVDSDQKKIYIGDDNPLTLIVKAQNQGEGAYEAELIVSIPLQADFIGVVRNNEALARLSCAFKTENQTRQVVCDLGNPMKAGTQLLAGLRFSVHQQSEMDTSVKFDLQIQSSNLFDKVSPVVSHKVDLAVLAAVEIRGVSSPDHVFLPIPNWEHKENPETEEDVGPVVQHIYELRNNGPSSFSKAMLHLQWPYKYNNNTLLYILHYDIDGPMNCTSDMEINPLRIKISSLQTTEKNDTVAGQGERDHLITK
Target sequence in this assay (P06756 891-1048 limits assumed): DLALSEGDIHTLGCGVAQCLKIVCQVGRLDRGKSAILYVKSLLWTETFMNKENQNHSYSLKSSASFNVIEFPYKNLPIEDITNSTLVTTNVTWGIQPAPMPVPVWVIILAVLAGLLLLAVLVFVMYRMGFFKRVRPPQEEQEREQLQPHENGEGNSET

Integrin alpha-V/beta-5 = Integrin alpha-V/beta-5 (Homo sapiens, UniProt P06756+P18084); test: Displacement of biotinylated vitronectin from human integrin alphaVbeta5 measured after 3 hrs by solid-phase receptor binding assay; type: protein-complex assay
Integrin alpha-5/beta-1 [2] = target: T2, Integrin alpha-5/beta-1 (Homo sapiens, UniProt P05556+P08648); test: Inhibition of alpha5beta1 (unknown origin); type: protein-complex assay
[3] = Inhibition of VEGF-A-induced cell proliferation in human EPC at 1 uM measured after 24 hrs by trypan blue exclusion assay relative to control; type: functional
Summary of the method: (§1)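 Human cord-blood EPCs seeded at 6,000 cells/well on gelatin, adhered 4 h in complete medium. Then placed in serum-free medium with VEGF-A 20 ng/mL and compound at 1 μM, re-added every 24 h. Cell number and viability measured by trypan blue exclusion at 24, 48 and 72 h. Triplicate, repeated at least three times.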

[4] = Stability in rat plasma assessed as compound remaining at 1 uM measured up to 8 hrs by HPLC-UV-Vis analysis; type: ADME, cell-free; settings: read-out: Stability
Summary of the method: (§2)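 Rat or human plasma diluted to 80% v/v with 100 mM PBS pH 7.4; compound at 1 μM final, 37 °C, protected from light. Aliquots sampled over time up to 8 h, quenched with two volumes MeCN, centrifuged, and analyzed by HPLC-UV-Vis for % compound remaining.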

[5] = Stability in human plasma assessed as compound remaining at 1 uM measured up to 8 hrs by HPLC-UV-Vis analysis; type: ADME, cell-free; settings: read-out: Stability; summary of the method: as §2
[6] = n-Octanol-buffer distribution coefficient, log D of the compound at pH 7.4 incubated for 4 hrs by HPLC-UV-vis based shake flask method; type: physicochemical
Summary of the method: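 Shake-flask partition between n-octanol and 50 mM MOPS pH 7.4 (ionic strength 0.15 M, KCl) at 25 ± 3 °C. Phases pre-saturated and equilibrated 4 h in the dark; each phase analyzed by HPLC-UV-Vis. Mean of at least three runs with different volume ratios.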

Integrin alpha-V/beta-3 [7] = target: T1, Integrin alpha-V/beta-3; test: Drug internalization in human EPC assessed as alphavbeta3-mediated drug uptake by measuring intracellular content per mg protein at 1 uM measured after 1 hr by HPLC-ESI-MS/MS analysis; type: ADME, cell-based
Summary of the method: (§3)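 Confluent EPCs in serum- and growth-factor-free medium received compound at 1 μM final for 1 h at 37 °C. Cells washed with PBS, then extracted immediately or 8 h later with ethanol at 4 °C. Extract measured by HPLC-ESI-MS/MS; protein by Bradford. Reported as nmol/mg protein; uptake rate as pmol/min/mg protein over the first hour. Triplicate.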
Target sequence in this assay (P05106 27-788 limits assumed): as the sequence (P05106 27-788 limits assumed) above
Target sequence in this assay (P06756 31-889 limits assumed): as the sequence (P06756 31-889 limits assumed) above
Target sequence in this assay (P06756 891-1048 limits assumed): as the sequence (P06756 891-1048 limits assumed) above

Integrin alpha-V/beta-3 [8] = target: T1, Integrin alpha-V/beta-3; test: Drug internalization in human EPC assessed as alphavbeta3-mediated drug uptake per mg protein at 1 uM measured after 1 hr by HPLC-ESI-MS/MS analysis; type: ADME; summary of the method: as §3
Target sequence in this assay (P05106 27-788 limits assumed): as the sequence (P05106 27-788 limits assumed) above
Target sequence in this assay (P06756 31-889 limits assumed): as the sequence (P06756 31-889 limits assumed) above
Target sequence in this assay (P06756 891-1048 limits assumed): as the sequence (P06756 891-1048 limits assumed) above

Integrin alpha-V/beta-3 [9] = target: T1, Integrin alpha-V/beta-3; test: Drug internalization in human EPC assessed as alphavbeta3-mediated drug uptake at 1 uM measured after 1 hr by HPLC-ESI-MS/MS analysis; type: ADME; summary of the method: as §3
Target sequence in this assay (P05106 27-788 limits assumed): as the sequence (P05106 27-788 limits assumed) above
Target sequence in this assay (P06756 31-889 limits assumed): as the sequence (P06756 31-889 limits assumed) above
Target sequence in this assay (P06756 891-1048 limits assumed): as the sequence (P06756 891-1048 limits assumed) above

Integrin alpha-V/beta-3 [10] = target: T1, Integrin alpha-V/beta-3; test: Drug uptake in human EPC assessed as alphavbeta3-mediated drug uptake by measuring intracellular content per mg protein at 1 uM measured after 8 hr by HPLC-ESI-MS/MS analysis; type: ADME, cell-based; summary of the method: as §3
Target sequence in this assay (P05106 27-788 limits assumed): as the sequence (P05106 27-788 limits assumed) above
Target sequence in this assay (P06756 31-889 limits assumed): as the sequence (P06756 31-889 limits assumed) above
Target sequence in this assay (P06756 891-1048 limits assumed): as the sequence (P06756 891-1048 limits assumed) above

[11] = Drug uptake in human EPC at 1 uM measured after 1 hr in presence of alphaVbeta3 integrin ligand c(AmpRGD) amine by HPLC-ESI-MS/MS analysis; type: ADME, cell-based
Summary of the method: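 EPCs detached with Accutase, resuspended in serum-free medium, and given compound at 1 μM with or without c(AmpRGD) amine at 100 μM. Incubated at 37 °C, 10% CO2, then washed by centrifugation. Pellets extracted with ethanol at 4 °C for 10 min; content measured by HPLC-ESI-MS/MS.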

Integrin alpha-V/beta-3 [12] = target: T1, Integrin alpha-V/beta-3; test: Displacement of biotinylated vitronectin from recombinant human integrin alphaVbeta3 dark incubated for 3 hrs by solid-phase receptor binding assay; type: protein-complex assay
Summary of the method: (§4)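 Recombinant human αvβ3 or α5β1 coated at 0.5 μg/mL overnight at 4 °C in Tris-HCl pH 7.4 buffer with Mn2+, Ca2+, Mg2+, then blocked with 1% BSA. Streptavidin-peroxidase read-out at 415 nm. Triplicate wells, nonlinear regression, run in duplicate.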
Target sequence in this assay (P05106 27-788 limits assumed): as the sequence (P05106 27-788 limits assumed) above
Target sequence in this assay (P06756 31-889 limits assumed): as the sequence (P06756 31-889 limits assumed) above
Target sequence in this assay (P06756 891-1048 limits assumed): as the sequence (P06756 891-1048 limits assumed) above

Integrin alpha-5/beta-1 [13] = target: T2, Integrin alpha-5/beta-1; test: Displacement of biotinylated fibronectin from recombinant human integrin alpha5beta1 dark incubated for 3 hrs by solid-phase receptor binding assay; type: protein-complex assay; summary of the method: as §4
Integrin alpha-V/beta-3 [14] = target: T1, Integrin alpha-V/beta-3; test: Inhibition of vitronectin binding to alphaVbeta3 in human EPC in presence of MnCl2 measured after 30 mins by crystal violet staining based cell adhesion assay
Summary of the method: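 Plates coated overnight with vitronectin at 4 °C and blocked with PBS/1% BSA. EPCs in serum-free medium preincubated with compound (1–10000 nM) for 30 min at 37 °C with 2.0 mmol/L MnCl2. Plated at 5-6×10^4 cells/well for 1 h at 37 °C. Adherent cells stained with crystal violet, read at 540 nm; % inhibition vs untreated. Triplicate, repeated at least three times.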

EPC [15] = test: Inhibition of VEGF-A-induced cell proliferation in human EPC at 1 uM measured after 48 hrs by trypan blue exclusion assay; type: functional, cell-based; summary of the method: as §1
EPC [16] = test: Inhibition of VEGF-A-induced cell proliferation in human EPC at 1 uM measured after 72 hrs by trypan blue exclusion assay; type: functional, cell-based; summary of the method: as §1
[17] = Cytotoxicity against human EPC assessed as cell viability at 1 uM measured after 24 to 72 hrs by trypan blue exclusion assay; type: cell-based; summary of the method: as §1
[18] = target: Platelet-derived growth factor receptor beta (Homo sapiens, UniProt P09619); test: Inhibition of recombinant human PDGFRbeta expressed in insect cells using Ulight-Poly GAT[EAY(1:1:1)]n as substrate measured after 30 mins by LANCE method
Platelet-derived growth factor receptor beta, sequence (P09619 whole entry): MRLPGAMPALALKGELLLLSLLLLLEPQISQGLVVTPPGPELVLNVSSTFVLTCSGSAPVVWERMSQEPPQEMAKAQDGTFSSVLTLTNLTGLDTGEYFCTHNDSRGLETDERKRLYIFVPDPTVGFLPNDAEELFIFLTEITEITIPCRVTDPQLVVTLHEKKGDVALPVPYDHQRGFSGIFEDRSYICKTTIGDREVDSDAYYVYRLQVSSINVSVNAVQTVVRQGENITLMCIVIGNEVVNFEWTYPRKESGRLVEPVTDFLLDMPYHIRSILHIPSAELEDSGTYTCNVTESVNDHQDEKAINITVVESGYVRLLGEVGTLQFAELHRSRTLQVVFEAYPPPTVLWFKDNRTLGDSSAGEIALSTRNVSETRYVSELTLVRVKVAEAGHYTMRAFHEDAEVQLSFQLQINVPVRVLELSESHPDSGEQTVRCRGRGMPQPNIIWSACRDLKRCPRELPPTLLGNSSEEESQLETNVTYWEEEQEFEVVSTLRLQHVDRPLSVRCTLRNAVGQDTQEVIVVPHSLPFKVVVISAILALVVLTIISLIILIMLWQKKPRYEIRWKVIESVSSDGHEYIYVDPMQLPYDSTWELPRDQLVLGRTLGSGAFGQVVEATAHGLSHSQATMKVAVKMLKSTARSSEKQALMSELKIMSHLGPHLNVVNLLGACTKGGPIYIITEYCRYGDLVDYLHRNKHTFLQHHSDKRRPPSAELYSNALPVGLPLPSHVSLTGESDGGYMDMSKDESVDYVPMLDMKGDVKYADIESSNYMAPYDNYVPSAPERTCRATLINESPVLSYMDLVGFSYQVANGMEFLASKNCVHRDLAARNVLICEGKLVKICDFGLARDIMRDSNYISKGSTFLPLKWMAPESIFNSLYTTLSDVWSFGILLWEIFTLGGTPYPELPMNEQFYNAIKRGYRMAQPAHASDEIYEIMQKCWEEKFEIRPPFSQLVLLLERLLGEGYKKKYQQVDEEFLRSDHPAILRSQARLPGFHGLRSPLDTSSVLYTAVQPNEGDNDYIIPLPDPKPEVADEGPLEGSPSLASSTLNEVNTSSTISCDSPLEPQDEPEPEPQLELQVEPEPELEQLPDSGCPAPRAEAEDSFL

[19] = target: T3, Vascular endothelial growth factor receptor 2 (Homo sapiens, UniProt P35968); test: Inhibition of recombinant human VEGFR2 expressed in Sf9 cells using Ulight-CAGAGAIETDKEYYTVKD as substrate measured after 60 mins by LANCE method
T3 sequence (P35968 whole entry): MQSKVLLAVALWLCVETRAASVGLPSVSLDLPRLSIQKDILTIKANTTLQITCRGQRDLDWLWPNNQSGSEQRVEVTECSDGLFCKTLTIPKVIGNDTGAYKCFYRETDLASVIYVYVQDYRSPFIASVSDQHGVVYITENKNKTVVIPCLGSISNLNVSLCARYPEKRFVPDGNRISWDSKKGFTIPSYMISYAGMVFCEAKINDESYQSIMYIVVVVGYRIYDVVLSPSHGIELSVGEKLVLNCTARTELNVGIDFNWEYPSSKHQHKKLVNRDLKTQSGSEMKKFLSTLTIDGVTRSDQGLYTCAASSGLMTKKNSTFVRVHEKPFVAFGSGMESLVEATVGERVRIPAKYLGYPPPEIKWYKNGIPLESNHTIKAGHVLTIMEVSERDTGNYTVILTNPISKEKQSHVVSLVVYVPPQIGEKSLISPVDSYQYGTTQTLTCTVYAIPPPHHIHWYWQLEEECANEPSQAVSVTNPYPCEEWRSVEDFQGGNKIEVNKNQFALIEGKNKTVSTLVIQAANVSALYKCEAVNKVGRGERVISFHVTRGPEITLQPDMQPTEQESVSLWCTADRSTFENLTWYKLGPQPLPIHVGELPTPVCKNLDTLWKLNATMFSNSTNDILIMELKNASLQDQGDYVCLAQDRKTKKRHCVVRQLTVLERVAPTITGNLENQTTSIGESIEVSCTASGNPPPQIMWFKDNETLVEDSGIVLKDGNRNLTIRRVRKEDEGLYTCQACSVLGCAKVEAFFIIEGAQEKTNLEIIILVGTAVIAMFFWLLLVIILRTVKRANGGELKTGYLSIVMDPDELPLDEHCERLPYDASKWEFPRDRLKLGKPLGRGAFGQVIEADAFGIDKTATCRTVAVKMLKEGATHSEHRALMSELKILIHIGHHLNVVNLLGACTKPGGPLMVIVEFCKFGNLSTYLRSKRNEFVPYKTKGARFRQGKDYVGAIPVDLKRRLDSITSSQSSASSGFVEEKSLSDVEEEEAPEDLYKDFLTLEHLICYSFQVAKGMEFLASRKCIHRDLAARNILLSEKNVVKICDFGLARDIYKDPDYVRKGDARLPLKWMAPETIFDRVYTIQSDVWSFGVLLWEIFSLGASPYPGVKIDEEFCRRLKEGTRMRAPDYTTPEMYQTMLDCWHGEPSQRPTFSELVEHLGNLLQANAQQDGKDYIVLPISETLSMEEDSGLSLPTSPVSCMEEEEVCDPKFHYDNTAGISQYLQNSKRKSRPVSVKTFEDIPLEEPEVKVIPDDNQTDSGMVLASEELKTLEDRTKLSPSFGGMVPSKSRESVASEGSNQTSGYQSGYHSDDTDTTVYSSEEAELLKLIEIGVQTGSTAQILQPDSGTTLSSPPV

[20] = Antiangiogenic activity in human EPC assessed as inhibition of VEGF-A induced tubule formation at 10 nM measured after 6 hrs by matrigel based phase contrast microscopic analysis relative to control; type: functional
Summary of the method: (§5)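 EPCs grown 24 h in EGM-2, trypsinized, resuspended in serum/growth-factor-free EGM-2 with VEGF-A 20 ng/mL plus compound (0.01, 0.1, 1.0 μM) and seeded on growth-factor-reduced Matrigel at 7×10^4 cells/well. Incubated 6 h at 37 °C, photographed by phase contrast. Loops counted in four random fields per well, given as % reduction vs untreated cells. Triplicate.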

EPC [21] = test: Antiangiogenic activity in human EPC assessed as inhibition of VEGF-A induced tubule formation at 0.1 to 1 uM measured after 6 hrs by matrigel based phase contrast microscopic analysis; type: functional, cell-based; summary of the method: as §5
[22] = target: T3, Vascular endothelial growth factor receptor 2; settings: at 1 µM
Mus musculus = test: In vivo antiangiogenic activity in EHS derived matrigel plug implanted FVB mouse assessed as inhibition of VEGF-A-induced angiogenesis at 10 mg/kg, by microscopic method
Integrin alpha-V/beta-3 [23] = target: T1, Integrin alpha-V/beta-3; settings: 1 to 10000 nM

SMILES	inhibition at 1 µM [3]	remaining at 8 h, 1 µM [4]	remaining at 8 h, 1 µM [5]	logD at 4 h [6]	Drug uptake (Integrin alpha-V/beta-3 [7])	Drug uptake (Integrin alpha-V/beta-3 [8])	log(activity) (Integrin alpha-V/beta-3 [9])	Drug uptake (Integrin alpha-V/beta-3 [10])	Drug uptake [11]	IC50 (Integrin alpha-V/beta-3 [12])	IC50 (Integrin alpha-5/beta-1 [13])	IC50 (Integrin alpha-V/beta-3 [14])	inhibition (Integrin alpha-V/beta-3 [14])	inhibition (EPC [15])	inhibition (EPC [16])	Activity [17]	inhibition at 0.01 µM [20]	inhibition (EPC [21])	inhibition [22]	inhibition (Mus musculus)	also measured
N=C(N)NCCC[C@@H]1NC(=O)[C@@H]2C[C@@H](CN2CCN)NC(=O)[C@H](CC(=O)O)NC(=O)CNC1=O	–	–	–	–	–	–	–	–	–	–	–	–	–	–	–	–	–	–	–	–	IC50 (Integrin alpha-V/beta-3 [1]): 6.1 nM; IC50 (Integrin alpha-V/beta-5): 315 nM; IC50 (Integrin alpha-5/beta-1 [2]): 152 nM
CCN(CCNC(=O)c1c(C)[nH]c(/C=C2\C(=O)Nc3ccc(F)cc32)c1C)CCOCCOCCNC(=O)c1cc(OCc2cn(CCCCN3C[C@@H]4C[C@H]3C(=O)N[C@@H](CCCNC(=N)N)C(=O)NCC(=O)N[C@@H](CC(=O)O)C(=O)N4)nn2)cc(OCc2cn(CCCCN3C[C@@H]4C[C@H]3C(=O)N[C@@H](CCCNC(=N)N)C(=O)NCC(=O)N[C@@H](CC(=O)O)C(=O)N4)nn2)c1	41%	109%	98.6%	-3.02	0.94 nmol/mg	15.7 pmol/min	1.19	0.54 nmol/mg	Not Active	3.8 nM	95.8 nM	500 nM	Dose-dependent effect	Active	Active	Non-Toxic	43%	Active	Active	Active	IC50 [18]: 9 nM; IC50 [19]: 420 nM
CCN(CC)CCNC(=O)c1c(C)[nH]c(/C=C2\C(=O)Nc3ccc(F)cc32)c1C [SUNITINIB]	33%	97.3%	102%	2.51	5.72 nmol/mg	–	–	2.9 nmol/mg	–	–	–	–	–	Active	Active	Non-Toxic	30%	–	–	Active	inhibition (Integrin alpha-V/beta-3 [23]): inactive
Cc1[nH]c(/C=C2\C(=O)Nc3ccc(F)cc32)c(C)c1C(=O)NCCNC(=O)CCc1cn(CCCCN2C[C@@H]3C[C@H]2C(=O)N[C@@H](CCCNC(=N)N)C(=O)NCC(=O)N[C@@H](CC(=O)O)C(=O)N3)nn1	46%	88.2%	99%	-2.03	0.26 nmol/mg	4.3 pmol/min	0.64	0.22 nmol/mg	–	1.24 nM	30.7 nM	500 nM	Dose-dependent effect	Active	inactive	Non-Toxic	52%	Active	Active	–	–
CCN(CCNC(=O)c1c(C)[nH]c(/C=C2\C(=O)Nc3ccc(F)cc32)c1C)CCOCCOCCOCc1cn(CCCCN2C[C@@H]3C[C@H]2C(=O)N[C@@H](CCCNC(=N)N)C(=O)NCC(=O)N[C@@H](CC(=O)O)C(=O)N3)nn1	24%	104%	107%	-2.56	0.48 nmol/mg	8 pmol/min	0.9	0.43 nmol/mg	Not Active	5.1 nM	101 nM	10000 nM	–	Active	inactive	Non-Toxic	–	–	Active	–	–
